From ChEMBL document CHEMBL3352584, “Novel DNA gyrase inhibiting spiropyrimidinetriones with a benzisoxazole scaffold: SAR and in vivo characterization” (J Med Chem, 2014)
≈ marks a conversion by molar mass, not a printed value.

How the values were obtained:
Streptococcus pneumoniae [1] = test: Antimicrobial activity against Streptococcus pneumoniae 2800 harboring GyrB K143I/T172A mutant by broth microdilution method; assay type: functional
Streptococcus pneumoniae [2] = test: Antimicrobial activity against Streptococcus pneumoniae 2485 harboring GyrA S81F mutant, GyrB D160E/T329A mutant and ParC S79F mutant by broth microdilution method; assay type: functional
Staphylococcus aureus [3] = test: Inhibition of DNA synthesis in methicillin-sensitive Staphylococcus aureus by [3H]-thymidine incorporation assay; assay type: functional, organism-based
Staphylococcus aureus [4] = test: Inhibition of RNA synthesis in methicillin-sensitive Staphylococcus aureus by [3H]-uridine incorporation assay; assay type: functional, organism-based
[5] = Fraction unbound in mouse plasma at 10 uM after 16 hrs by LC-MS/MS analysis; assay type: ADME, cell-free
Method in brief: (§1)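 Compound at 10 μM in human, rat or mouse plasma, equilibrium dialysis against buffer at 37 °C for 16 h. Buffer and plasma concentrations measured by LC-MS/MS, and the free fraction taken from their ratio.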

[6] = Bioavailability in mouse at 3 mg/kg, iv or at 10 mg/kg, po by LC-MS/MS method; assay type: ADME, organism-based; conditions: in vivo
Method in brief: (§2)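 Male mice (CD-1) or male Wistar Hannover rats, three per experiment, given a 15 min iv infusion at 3 mg/kg or oral dosing at 10 mg/kg. Vehicle was DMA:TEG:saline 40/40/20 for mice and meglumine/cyclodextrin for rats. Serial jugular blood was taken over 0–24 h, plasma analysed by LC-MS/MS, and a noncompartmental analysis used. Mean values are given.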

[7] = Fraction unbound in rat plasma at 10 uM after 16 hrs by LC-MS/MS analysis; assay type: ADME, cell-free; method in brief: as §1
[8] = Clearance in rat at 3 mg/kg, iv or at 10 mg/kg, po by LC-MS/MS method; assay type: ADME, organism-based; conditions: in vivo; method in brief: as §2
[9] = Bioavailability in rat at 3 mg/kg, iv or at 10 mg/kg, po by LC-MS/MS method; assay type: ADME, organism-based; conditions: in vivo; method in brief: as §2
Rattus norvegicus [10] = test: Toxicity in Wistar Hannover rat at 1000 mg/kg, po administered as single dose; assay type: organism-based; set-up: dose 1000 mg/kg, route oral; conditions: in vivo
Method in brief: (§3)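 Single-dose oral phase in groups of three male Wistar Hannover rats, at doses up to 1000 mg/kg. Vehicle was 0.2 M meglumine/20% hydroxypropyl-β-cyclodextrin.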

[11] = Toxicity in po dosed Wistar Hannover rat administered as single dose; assay type: organism-based; conditions: in vivo; method in brief: as §3
[12] = Toxicity in po dosed Wistar Hannover rat administered administered once daily for 14 days; assay type: organism-based; conditions: in vivo
Method in brief: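 Repeat-dose oral study in Wistar Hannover rats, three males and three females per group, dosed once daily for 14 days at 0, 250, 500 or 750 mg/kg/day and necropsied on day 15. Endpoints were clinical signs, body weight, food intake, temperature, hematology, plasma chemistry, toxicokinetics, and gross and microscopic pathology.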

Staphylococcus aureus [13] = test: Antimicrobial activity against methicillin-sensitive Staphylococcus aureus ARC516 infected in mouse at 3 to 100 mg/kg/day, ip starting 2 hrs after infection; assay type: functional, organism-based
Method in brief: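 CD-1 mouse thighs infected with mid-log S. aureus ARC516 at a target inoculum of 5 × 10⁵ CFU. Groups of five received ip compound in DMA:TEG:saline 40/40/20, either q24h or q6h, from 2 h post-infection. Mice were killed 24 h after treatment start and thigh homogenates plated on tryptic soy agar (37 °C overnight) for CFU/g. Neutropenia was induced with ip cyclophosphamide, 150 mg/kg on day −4 and 100 mg/kg on day −1.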

Staphylococcus aureus [14] = test: Antimicrobial activity against methicillin-sensitive Staphylococcus aureus ARC516 infected in immunocompetant mouse administered as single ip dose starting 2 hrs after infection; assay type: functional, organism-based
Staphylococcus aureus [15] = test: Antimicrobial activity against methicillin-sensitive Staphylococcus aureus ARC516 infected in immunosupressed mouse administered as single ip dose starting 2 hrs after infection; assay type: functional, organism-based
Staphylococcus aureus [16] = test: Antimicrobial activity against methicillin-sensitive Staphylococcus aureus ARC516 infected in immunosupressed mouse assessed as reduction in CFU at AUC of 120 ug.hr/mL compound administered as single ip dose starting 2 hrs after infection relative to untreated control; assay type: functional
Method in brief: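 Mice were made neutropenic with IP cyclophosphamide, 150 mg/kg at day −4 and 100 mg/kg at day −1. CD-1 thighs were then infected with mid-log S. aureus ARC516 (target 5 × 10⁵ CFU). Groups of five received IP compound in DMA:TEG:saline 40/40/20%, starting 2 h post-infection, alongside vehicle controls. At 24 h after treatment start, thigh homogenates were plated on tryptic soy agar (37 °C, overnight) for CFU/g.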

Staphylococcus aureus [17] = test: Antimicrobial activity against methicillin-sensitive Staphylococcus aureus ARC516 infected in immunocompetant mouse assessed as reduction in CFU at AUC of 70 ug.hr/mL compound administered as single ip dose starting 2 hrs after infection relative to untreated control; assay type: functional
Method in brief: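 CD-1 mouse thighs were infected with mid-log S. aureus ARC516 at a target inoculum of 5 × 10⁵ CFU. Groups of five received IP compound in DMA:TEG:saline 40/40/20%, starting 2 h post-infection; a vehicle group served as control. Mice were killed 24 h after treatment start, and thigh homogenates were plated on tryptic soy agar (37 °C, overnight) for CFU/g. Free exposure was corrected for mouse plasma protein binding.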

[18] = Cmax in Wistar Hannover rat at 250 mg/kg, po dosed once daily for 14 days measured on day 14; assay type: ADME, organism-based; set-up: dose 250 mg/kg, route oral; conditions: in vivo
Method in brief: (§4)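 Wistar Hannover rats, 2 males and 2 females per dose, dosed orally once daily for 14 days at 250, 500 or 750 mg/kg/day. Vehicle was 0.2 M meglumine/20% hydroxypropyl-β-cyclodextrin. Blood was sampled on day 14 and exposure measured in blood. Animals were killed after sampling without necropsy.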

[19] = Cmax in Wistar Hannover rat at 750 mg/kg, po dosed once daily for 14 days measured on day 14; assay type: ADME, organism-based; set-up: dose 750 mg/kg, route oral; conditions: in vivo; method in brief: as §4
[20] = AUC in Wistar Hannover rat at 250 mg/kg, po dosed once daily for 14 days measured on day 14; assay type: ADME, organism-based; set-up: dose 250 mg/kg, route oral; conditions: plasma; method in brief: as §4
[21] = AUC in Wistar Hannover rat at 750 mg/kg, po dosed once daily for 14 days measured on day 14; assay type: ADME, organism-based; set-up: dose 750 mg/kg, route oral; conditions: plasma; method in brief: as §4
Rattus norvegicus [22] = test: fAUC in Wistar Hannover rat at 500 mg/kg, po dosed once daily for 14 days measured on day 14; assay type: ADME, organism-based; set-up: dose 500 mg/kg, route oral; conditions: in vivo, 336 h
DNA gyrase = DNA gyrase (Escherichia coli, UniProt P0AES4+P0AES6); test: Inhibition of Escherichia coli DNA gyrase using fluorescence-tagged DNA by fluorescenct polarization assay; assay type: protein-complex assay
Method in brief: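 E. coli DNA gyrase supercoiling assay. The read-out was differential binding of a fluorescence-tagged DNA to relaxed versus supercoiled DNA, giving IC50.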

[23] = Fraction unbound in human plasma at 10 uM after 16 hrs by LC-MS/MS analysis; assay type: ADME, cell-free; method in brief: as §1
Streptococcus pneumoniae [24] = test: Antimicrobial activity against Streptococcus pneumoniae by broth microdilution method; assay type: functional
Method in brief: (§5)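 Broth microdilution following CLSI guidelines. Values under 12.5 μM are averages of three or more replicates.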

Streptococcus pyogenes = test: Antimicrobial activity against Streptococcus pyogenes by broth microdilution method; assay type: functional; method in brief: as §5
Staphylococcus aureus [25] = test: Antimicrobial activity against methicillin-resistant and quinolone-resistant Staphylococcus aureus by broth microdilution method; assay type: functional; method in brief: as §5
Haemophilus influenzae = test: Antimicrobial activity against Haemophilus influenzae by broth microdilution method; assay type: functional; method in brief: as §5
Escherichia coli [26] = test: Antimicrobial activity against Escherichia coli by broth microdilution method; assay type: functional; method in brief: as §5
Escherichia coli [27] = test: Antimicrobial activity against tolC-deficient Escherichia coli by broth microdilution method; assay type: functional; method in brief: as §5
Staphylococcus aureus [28] = test: Antimicrobial activity against Staphylococcus aureus 2792 harboring wild-type GyrA and GyrB R144A mutant by broth microdilution method; assay type: functional

Compound: Cc1noc2c(F)c3c(cc12)CC1(C(=O)NC(=O)NC1=O)[C@H]1[C@H](C)O[C@H](C)CN31
- MIC (Streptococcus pneumoniae [1]): 4 µg/mL (≈ 9.94 µM)
- MIC (Streptococcus pneumoniae [2]): 2 µg/mL (≈ 4.97 µM)
- IC50 (Staphylococcus aureus [3]): 0.06 µg/mL (≈ 0.149 µM)
- IC50 (Staphylococcus aureus [4]): 5 µg/mL (≈ 12.4 µM)
- fraction unbound at 16 h, 10 µM [5]: 0.19
- bioavailability [6]: 58%
- fraction unbound at 16 h, 10 µM [7]: 0.16
- clearance [8]: 32 mL/min/kg
- bioavailability [9]: 71%
- Activity (Rattus norvegicus [10]): Toxic
- MTD [11]: ≤ 750 mg/kg
- NOAEL at 336 h [12]: 500 mg/kg
- Activity (Staphylococcus aureus [13]): Dose-dependent effect
- Activity (Staphylococcus aureus [14]): Dose-dependent effect
- Activity (Staphylococcus aureus [15]): Dose-dependent effect
- fold change (FC) (Staphylococcus aureus [16]): 3
- fold change (FC) (Staphylococcus aureus [17]): 3
- Cmax [18]: 290 µM
- Cmax [19]: 487 µM
- AUC at 336 h [20]: 2300 µM·h
- AUC at 336 h [21]: 4600 µM·h
- fAUC (Rattus norvegicus [22]): 700 µM·h
- IC50 (DNA gyrase): 290 nM
- fraction unbound at 16 h, 10 µM [23]: 0.094
- MIC (Streptococcus pneumoniae [24]): 8.8 µM (≈ 3.54 µg/mL)
- MIC (Streptococcus pyogenes): 6.2 µM (≈ 2.49 µg/mL)
- MIC (Staphylococcus aureus [25]): 2 µM (≈ 0.805 µg/mL)
- MIC (Haemophilus influenzae): 1 µM (≈ 0.402 µg/mL)
- MIC (Escherichia coli [26]): 45 µM (≈ 18.1 µg/mL)
- MIC (Escherichia coli [27]): ≤ 0.2 µM
- MIC (Staphylococcus aureus [28]): 0.5 µg/mL (≈ 1.24 µM)
